Only some compounds are listed: those with a hit (about 3.6% of all), similar ones and a draw of the others.
STAT3 activator: activators of IL-6 induced STAT3 signaling; activation (% of control), % at 5.6 µM; 0.91% of 190,000 active; AID 871; U3A cells, IL-6 STAT3-luciferase reporter, luminescence; 100% = signal with IL-6 EC80 alone;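 active = activation above the screen-wide mean of compound activation plus 3 SD, cut at about 130% in these data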;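 also: 0% = background luminescence of wells with medium and substrate only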
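Assay system – human STAT1-deficient U3A cells with stable STAT3-luciferase reporter · Also added – IL-6 (33 ng/mL) · Schedule – compound 1 h, then IL-6 6 h at 37 °C · Technique – reporter luminescence signal · Evaluation – % activation versus median of IL-6-stimulated wells · Benchmarks – IL-6-only wells as 100% reference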
PERK inhibitor: blocks human PERK kinase; CHO PERK-DD fusion, SEAP luminescence translation reporter; inhibition, % at 5.6 µM; 0.17% of 220,000 active; AID 1416;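 active = inhibition above the mean inhibition of all tested compounds plus 3 SD, set separately per screening campaign, cut at about 2.9% in these data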;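 also: PERK kinase domain activated by AP20187 dimerizer at 100 nM; 0% = DMSO with dimerizer and 100% = rapamycin at 8.4 µM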
Target sequence (Q9NZJ5 whole entry, looked up, the tested form may be a part): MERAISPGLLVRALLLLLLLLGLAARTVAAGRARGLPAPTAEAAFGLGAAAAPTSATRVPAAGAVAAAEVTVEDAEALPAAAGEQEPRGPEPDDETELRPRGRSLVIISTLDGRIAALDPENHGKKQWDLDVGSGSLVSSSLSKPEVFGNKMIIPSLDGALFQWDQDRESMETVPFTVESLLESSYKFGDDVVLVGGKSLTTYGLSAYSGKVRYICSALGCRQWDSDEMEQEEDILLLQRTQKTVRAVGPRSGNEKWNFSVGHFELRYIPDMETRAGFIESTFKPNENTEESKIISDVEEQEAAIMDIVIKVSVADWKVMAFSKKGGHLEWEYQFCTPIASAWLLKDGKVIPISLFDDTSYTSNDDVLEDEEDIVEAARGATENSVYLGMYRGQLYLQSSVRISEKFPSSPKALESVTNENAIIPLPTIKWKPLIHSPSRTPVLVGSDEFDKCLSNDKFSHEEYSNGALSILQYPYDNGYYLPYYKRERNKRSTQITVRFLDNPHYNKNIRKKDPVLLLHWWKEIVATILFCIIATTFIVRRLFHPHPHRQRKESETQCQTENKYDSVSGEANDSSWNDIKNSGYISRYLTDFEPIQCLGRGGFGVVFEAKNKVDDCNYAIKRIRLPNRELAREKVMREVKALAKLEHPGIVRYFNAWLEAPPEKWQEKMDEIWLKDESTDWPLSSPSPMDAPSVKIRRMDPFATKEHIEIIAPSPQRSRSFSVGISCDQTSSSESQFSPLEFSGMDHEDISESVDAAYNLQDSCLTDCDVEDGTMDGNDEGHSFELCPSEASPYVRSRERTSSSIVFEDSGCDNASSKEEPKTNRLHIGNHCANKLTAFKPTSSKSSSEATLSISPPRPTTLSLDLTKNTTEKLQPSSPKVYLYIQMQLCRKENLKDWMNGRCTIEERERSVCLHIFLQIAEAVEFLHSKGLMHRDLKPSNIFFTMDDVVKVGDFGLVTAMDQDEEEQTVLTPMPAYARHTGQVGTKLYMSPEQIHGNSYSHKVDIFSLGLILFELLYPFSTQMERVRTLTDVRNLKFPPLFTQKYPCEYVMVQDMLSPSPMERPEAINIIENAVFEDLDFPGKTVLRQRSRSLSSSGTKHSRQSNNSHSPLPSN
PolyA inhibitor: blocks polyadenylation in yeast reporter cells | 0.02% of 300,000 active | activity score, % at 12 µM | S. cerevisiae SKY197-pL101 polyadenylation reporter, beta-gal luminescence; efflux-impaired pdr1/pdr3 knockout yeast; score 100 = 6 SD above DMSO;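 active = lowest replicate activity score at least 50, where 100 means six control SD above control mean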;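 also: yeast exposed to compound for 9 h at 30 °C; higher score means more reporter readthrough which indicates perturbed polyadenylation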
AHR activator: activators of human aryl hydrocarbon receptor | AHR-responsive luciferase reporter cells, luminescence | activation, % at 5 µM | 2.5% of 320,000 active | AID 2796; in the data active = activation above about 47%;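 also: 0% = vehicle wells and 100% = reference agonist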
HSF1 inhib: HSF1 inhibition; NIH3T3-HGL HSE-luciferase, MG132-induced, luminescence 8 h; active compounds read low; activity change, negative = inhibition, % at 7.5 µM (by protocol); 0.77% of 300,000 active;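 active = more than half of replicate wells show activity change below -50%, luminescence cut by over half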;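 also: luciferase reports HSF-1 transcriptional activity via heat shock element; 0% = median of DMSO wells and -100% = zero luminescence signal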
Hsp70 act: transcriptional activators of Hsp70 | HeLa Hsp70 promoter luciferase reporter, luminescence; scaled: vehicle 0, proteasome-inhibitor control 100% | activation, % at 10 µM | 0.04% of 200,000 active | AID 1203;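 active = activation above the mean across all tested compounds plus 3 SD, cutoff set per campaign, cut at about 5.5% in these data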;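 also: 100% = MG132 at 30 µM as the positive control and 0% = DMSO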
* hit, by the source's call; u = inconclusive; x = no result shown.

SMILES	STAT3 activator	PERK inhibitor	PolyA inhibitor	AHR activator	HSF1 inhib	Hsp70 act
O=c1[nH]c(-c2cccnc2)nc2sc(-c3ccccc3)cc12	93	0	-2	75*	x	0
O=C(c1ccncc1)N1CCN(c2ccc(F)cc2)CC1	100	0	7	2	-66*	0
COc1cc2nc(NC(=O)c3ccc(F)cc3Cl)sc(=O)c2cc1OC	x	x	-44	3	18	x
OCCCCc1nccc2c1[nH]c1ccccc12	x	1	-10	4	0	x
CCc1cc2c(SCC#N)ncnc2s1	106	2	-1	0	19	1
COc1cc2nc(Nc3ccc(C)c(C)c3)nc(N)c2cc1OC	x	x	-4	12	0	x
Oc1ccccc1C=Nc1cccc2ccccc12	x	x	8	21	-13	x
Cc1cccc(NC(=O)C2C3C=CC(O3)C2C(=O)O)c1C (stereo unspecified)	x	x	13	4	1	x
OCCCNc1cc(-c2ccnc(Nc3cccc(Cl)c3)n2)ccn1	x	x	-1	18	-58*	x
N#C/C(=C/c1ccc(N2CCCCC2)o1)c1cccc(F)c1	136*	-2	9	0	128	0
CCOC(=O)N/N=C\C=C\c1ccc2c(c1)OCO2	101	0	1	49*	11	0
COc1cc(C2CC(=O)Oc3c(C(CCN4CCOCC4)c4ccc(N(C)C)cc4)c(OC)cc(OC)c32)cc(OC)c1OC (stereo unspecified)	x	x	58*	3	6	x
CCCOc1ccc(N2CC(C(=O)NC(C)C)CC2=O)cc1 (stereo unspecified)	104	0	13	12	-60*	0
O=C(CNC(=O)c1cn2ccccc2n1)Nc1ccc(F)c(F)c1	x	x	20	7	18	x
CN(C)/C=C1/Oc2c(ccc3ccccc23)C1=O	84	1	2	66*	3	0
CCCCn1nc(C(=O)N(C)C2CCCCC2)c2ccccc2c1=O	x	x	x	-1	x	x
CCNC(=S)NNC(=O)C1CCCCC1	104	2.9*	-4	2	-4	0
CN(C)C(=C(C#N)C#N)N1CCN(c2ccc(Cl)cc2)CC1	88	0	14	68*	-11	0
CC(=O)Oc1ccc(-c2nc(-c3cccnc3)no2)cc1	75	1	-6	0	22	0
CC(Oc1ccccc1)C(=O)Nc1ccc(NC(=O)c2ccccc2)cc1 (stereo unspecified)	x	x	19	2	-3	x
CC(=O)N1CCCc2ccc(NS(=O)(=O)c3ccccc3)cc21	x	x	9	12	0	x
O=C(Nc1ccc2c(c1)oc1ccccc12)c1ccc2c(c1)OCO2	99	1	7	-5	19	0
COc1ccccc1Nc1ncnc2ccc(C)cc12	101	-1	-12	35	-12	0
Oc1ccccc1-c1nc2c3ccccc3c3ccccc3c2[nH]1	x	1	-14	53*	-1	x
CC(C)CCNC(=O)CN1N=C(c2ccc(Cl)cc2)CCC1=O	x	x	3	0	-2	x
SMILES	STAT3 activator	PERK inhibitor	PolyA inhibitor	AHR activator	HSF1 inhib	Hsp70 act
Cc1cc(C(=O)N/N=C/c2ccc3c(c2)OCO3)c(C)o1	99	1	-9	72*	1	0
CC(=O)[C@@H]1[C@@H]2C(=O)N(c3ccc(F)c(Cl)c3)C(=O)[C@@H]2C2c3ccccc3C=CN21 (stereo partly specified)	106	0	u	23	2	-1
CCCNC(=O)c1ccc2c(=O)c(O)c(-c3cccc(Br)c3)[nH]c2c1	x	x	0	19	-52*	x
COc1cccc(NC(=S)N(CCC(C)C)C2CCN(C(C)=O)CC2)c1	x	x	-3	2	-76*	x
Cc1nnsc1S(=O)c1ccccc1Cl (stereo unspecified)	x	x	22	2	-2	x
COc1ccccc1NC(=O)CSc1nnc(C2CCCCC2)n1-c1ccccc1	x	1	6	2	-5	x
C/C(=N\NC(=O)C(O)(c1ccccc1)c1ccccc1)c1ccc(C)o1	90	1	0	2	1	0
CCOC(=O)C(=O)NCC(c1cccs1)S(=O)(=O)c1ccc(F)cc1 (stereo unspecified)	x	x	15	1	-4	x
CCOC(=O)c1cnc(-c2ccccc2)nc1N1CCOCC1	95	0	-15	48*	-9	0
COc1ccc(NC(=O)c2c(N)no[n+]2[O-])c(OC)c1	85	0	-4	61*	-1	0
COCCn1c(N)c(Sc2ccccc2[N+](=O)[O-])c(=O)[nH]c1=O	x	1	10	1	-41	x
Cc1ccc(N2CC(=O)N(NC(=O)c3sc4nc(C)cc(C)c4c3N)CC2=O)cc1	x	-1	15	2	-4	x
Cc1nc2ccccc2n1/N=C/c1ccc([N+](=O)[O-])s1	86	1	-67	52*	8	0
CN(C)c1ccc(CNS(=O)(=O)c2ccc3c(c2)C(C)(C)C(=O)N3C)cc1	x	x	7	1	3	x
O=C1CCn2nc(-c3ccc(Cl)cc3)cc2N1	111	1	-5	48*	14	0
COc1ccccc1-n1cc(-c2ccc(Br)cc2)[nH]c1=S	x	x	-13	78*	8	x
Cc1cccc(OCC(=O)OC(C)CN2CCCCC2)c1 (stereo unspecified)	x	x	-4	1	-10	x
O=C(N/C(=C/C=C/c1ccccc1)C(=O)N1CCOCC1)c1ccccc1Cl	126	0	19	67*	0	0
COc1ccc(/C=N/N(C(C)=O)c2nc(-c3ccc(C)cc3)cs2)cc1	88	0	5	13	-6	0
C/C(=N\Nc1nc(C)cc(-c2ccccc2)n1)c1cccc(N)c1	x	x	6	49*	12	x
COc1ccc2cc(C(=O)NCc3ccco3)c(=Nc3ccc(C(=O)O)cc3)oc2c1	82	0	-7	-6	-63*	0
CN(c1cccc(NC(=O)Nc2cccc(Cl)c2)c1)S(C)(=O)=O	94	0	3	77*	36	0
FC(F)(F)c1cnc(Oc2ccccc2-c2nnco2)c(Cl)c1	110	-1	7	11	2	0
CCOc1ccc(C(=O)c2ccc(OCC)c(N)c2)cc1N	111	1	-5	60*	10	0
Cc1noc(C)c1COc1ccccc1C(=O)N(C)Cc1ccc(C(C)(C)C)cc1	x	x	x	1	x	x
O=C1C(Cl)=C(Nc2ccc3cn[nH]c3c2)C(=O)c2ccccc21	x	0	-1	70*	-90*	x
O=C(c1ccc(NS(=O)(=O)c2ccccc2)cc1)N1CCN(c2ccccc2)CC1	x	x	x	-1	x	x
CC1(C)C/C(=N\NC(=S)Nc2ccccc2F)c2cc(O)ccc2O1	97	1	-19	60*	-16	0
